Laboratory results reported in ChEMBL document CHEMBL1122969, “Spiro[4.5] and spiro[4.6] carboxylic acids: cyclic analogues of valproic acid. Synthesis and anticonvulsant evaluation” (J Med Chem, 1985).

Legend:
Mus musculus [1] = assay: Anticonvulsant activity against Subcutaneous pentylenetetrazole test at dose 300 mg/kg at 0.5 hr; format: functional
Summary of the method: (§1)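 Phase I mouse screen. Compound was suspended in 30% polyethylene glycol 400 and given by intraperitoneal injection at 30, 100, 300 or 600 mg/kg. Testing was at 30 min and 4 h (maximal electroshock or subcutaneous pentylenetetrazol), with rotorod toxicity scored alongside. Scored as animals protected/tested; toxicity was flagged at the 0.5 h or 4 h check.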

Mus musculus [2] = assay: Anticonvulsant activity against Subcutaneous pentylenetetrazole test at dose 300 mg/kg at 4 hr; format: functional; summary of the method: as §1
Mus musculus [3] = assay: Anticonvulsant activity against neurologic toxicity test at dose 600 mg/kg at 4 hr; format: organism-based; set-up: dose 600 mg/kg; conditions: in vivo
Summary of the method: (§2)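 Mice got the compound as a suspension in 30% polyethylene glycol 400 by ip injection (30, 100, 300, 600 mg/kg) 30 min or 4 h before the rotorod neurological toxicity test. The value is the number of animals showing toxicity over the number tested.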

Mus musculus [4] = assay: Anticonvulsant activity against Maximal electroshock seizure at dose 300 mg/kg at 0.5 hr; format: functional; summary of the method: as §1
Mus musculus [5] = assay: Anticonvulsant activity against Subcutaneous pentylenetetrazole test at dose 600 mg/kg at 0.5 hr; format: functional; summary of the method: as §1
Mus musculus [6] = assay: Anticonvulsant activity against Maximal electroshock seizure at dose 600 mg/kg at 0.5 hr; format: functional; summary of the method: as §1
Mus musculus [7] = assay: Anticonvulsant activity against Maximal electroshock seizure at dose 600 mg/kg at 4 hr; format: functional; summary of the method: as §1
Mus musculus [8] = assay: Anticonvulsant activity against Maximal electroshock seizure at dose 300 mg/kg at 4 hr; format: functional; summary of the method: as §1
Mus musculus [9] = assay: Anticonvulsant activity against neurologic toxicity test at dose 600 mg/kg at 0.5 hr; format: organism-based; set-up: dose 600 mg/kg; conditions: in vivo; summary of the method: as §2
Mus musculus [10] = assay: Anticonvulsant activity against neurologic toxicity test at dose 300 mg/kg at 4 hr; format: organism-based; set-up: dose 300 mg/kg; conditions: in vivo; summary of the method: as §2
Mus musculus [11] = assay: Anticonvulsant activity against Subcutaneous pentylenetetrazole test at dose 600 mg/kg at 4 hr; format: functional; summary of the method: as §1
Mus musculus [12] = assay: Anticonvulsant activity against neurologic toxicity test at dose 300 mg/kg at 0.5 hr; format: organism-based; set-up: dose 300 mg/kg; conditions: in vivo; summary of the method: as §2
Mus musculus [13] = assay: Anticonvulsant activity against Maximal electroshock seizure at dose 300 mg/kg at 4 hr; toxic; format: ADME, organism-based; set-up: dose 300 mg/kg; conditions: in vivo; summary of the method: as §1
Mus musculus [14] = assay: Anticonvulsant activity against Maximal electroshock seizure at dose 300 mg/kg at 0.5 hr; toxic; format: ADME, organism-based; set-up: dose 300 mg/kg; conditions: in vivo; summary of the method: as §1
Mus musculus [15] = assay: Anticonvulsant activity against Bicucullin (3.75 mg/kg) induced clonic seizure at dose 300 mg/kg subcutaneously at pretreatment time of 30 min.; format: functional; conditions: route subcutaneous
Summary of the method: (§3)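 CF1 mice (Sprague–Dawley) were given the compound sc in 30% polyethylene glycol 400, with vehicle-injected controls. After the stated pretreatment interval, at the time of peak effect, bicuculline 3.75 mg/kg was injected sc; this dose gives clonic and tonic seizures and death in all controls. Clonic seizure = at least one 5-s clonic spasm episode. Tonic seizure = hindlimb flexion then extension. Scored as mice protected/tested plus mean ± SD onset, minutes.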

[16] = Phase II qualification against neurotoxicity administered subcutaneously was reported.; format: toxicity, organism-based; conditions: mouse, in vivo, sc
Summary of the method: (§4)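 Mice were used. scMet ED50 and rotorod TD50 came from groups of 6–12 mice dosed over a range until at least three points fell within 10–90% protection or minimal neurotoxicity. Both were read at the time of peak effect, 0.5 h. ED50, TD50 and 95% confidence intervals were obtained from a plot by the Litchfield–Wilcoxon method. PI = TD50/ED50.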

Mus musculus [17] = assay: Anticonvulsant activity against Bicucullin (3.75 mg/kg) induced tonic seizure at dose 300 mg/kg subcutaneously at pretreatment time of 30 min.; format: functional; conditions: route subcutaneous; summary of the method: as §3
Mus musculus [18] = assay: Anticonvulsant activity against Bicucullin (3.75 mg/kg) induced death at dose 300 mg/kg subcutaneously at pretreatment time of 30 min.; format: ADME, organism-based; set-up: dose 300 mg/kg, route subcutaneous; conditions: in vivo, sc
Mus musculus [19] = assay: Phase II qualification against administered subcutaneously was reported.; format: functional; conditions: sc; summary of the method: as §4
[20] = Protective index is the ratio of TD50 to that of ED50; format: ADME; conditions: read-out: Protective index; summary of the method: as §4
Mus musculus [21] = assay: Anticonvulsant activity against Bicucullin (3.75 mg/kg) induced tonic seizure at dose 200 mg/kg subcutaneously at pretreatment time of 15 min.; format: functional; conditions: route subcutaneous, in the assay text read “pretreatment time of 30 min” for “pretreatment time of 15 min”; summary of the method: as §3
Mus musculus [22] = assay: Anticonvulsant activity against Bicucullin (3.75 mg/kg) induced clonic seizure at dose 200 mg/kg subcutaneously at pretreatment time of 30 min.; format: functional; conditions: route subcutaneous; summary of the method: as §3
Mus musculus [23] = assay: Anticonvulsant activity against Bicucullin (3.75 mg/kg) induced death at dose 200 mg/kg subcutaneously at pretreatment time of 30 min.; format: ADME, organism-based; set-up: dose 200 mg/kg, route subcutaneous; conditions: in vivo, sc
Mus musculus [24] = assay: Phase V qualification against antipicrotoxin activity administered subcutaneously at 3.2 mg/kg; format: functional; conditions: sc, route subcutaneous
[25] = Phase V qualification against neurotoxicity administered subcutaneously at a dose (3.2 mg/kg) was reported.; format: toxicity, organism-based; conditions: mouse, in vivo, sc
Mus musculus [26] = assay: Anticonvulsant activity against Bicucullin (3.75 mg/kg) induced tonic seizure at dose 150 mg/kg subcutaneously at pretreatment time of 15 min.; format: functional; conditions: route subcutaneous; summary of the method: as §3
Mus musculus [27] = assay: Anticonvulsant activity against Bicucullin (3.75 mg/kg) induced tonic seizure at dose 150 mg/kg subcutaneously at pretreatment time of 30 min.; format: functional; conditions: route subcutaneous; summary of the method: as §3
Mus musculus [28] = assay: Anticonvulsant activity against picrotoxin (4.0 mg/kg) induced clonic seizures at 180 mg/kg subcutaneous dose 15 min pretreatment; format: functional
Mus musculus [29] = assay: Anticonvulsant activity against Bicucullin (3.75 mg/kg) induced death at dose 150 mg/kg subcutaneously at pretreatment time of 30 min.; format: ADME, organism-based; set-up: dose 150 mg/kg, route subcutaneous; conditions: in vivo, sc
Mus musculus [30] = assay: Anticonvulsant activity against Bicucullin (3.75 mg/kg) induced clonic seizure at dose 150 mg/kg subcutaneously at pretreatment time of 15 min.; format: functional; conditions: route subcutaneous; summary of the method: as §3
Mus musculus [31] = assay: Anticonvulsant activity against Bicucullin (3.75 mg/kg) induced death at dose 150 mg/kg subcutaneously at pretreatment time of 15 min.; format: ADME, organism-based; set-up: dose 150 mg/kg, route subcutaneous; conditions: in vivo, sc
Mus musculus [32] = assay: Anticonvulsant activity against Bicucullin (3.75 mg/kg) induced clonic seizure at dose 150 mg/kg subcutaneously at pretreatment time of 30 min.; format: functional; conditions: route subcutaneous; summary of the method: as §3
Mus musculus [33] = assay: Anticonvulsant activity against Bicucullin (3.75 mg/kg) induced tonic seizure at dose 360 mg/kg subcutaneously at pretreatment time of 15 min.; format: functional; conditions: route subcutaneous; summary of the method: as §3
Mus musculus [34] = assay: Anticonvulsant activity against picrotoxin (4.0 mg/kg) induced clonic seizures at 400 mg/kg subcutaneous dose 15 min pretreatment; format: functional
Mus musculus [35] = species on record: Mus musculus; assay: animal or person; conditions: sc
Mus musculus [36] = assay: Anticonvulsant activity against Bicucullin (3.75 mg/kg) induced clonic seizure at dose 360 mg/kg subcutaneously at pretreatment time of 15 min.; format: functional; conditions: route subcutaneous; summary of the method: as §3
Mus musculus [37] = assay: Anticonvulsant activity against Bicucullin (3.75 mg/kg) induced tonic seizure at dose 400 mg/kg subcutaneously at pretreatment time of 15 min.; format: functional; conditions: route subcutaneous; summary of the method: as §3
Mus musculus [38] = assay: Anticonvulsant activity against Bicucullin (3.75 mg/kg) induced death at dose 400 mg/kg subcutaneously at pretreatment time of 15 min.; format: ADME, organism-based; set-up: dose 400 mg/kg, route subcutaneous; conditions: in vivo, sc
Mus musculus [39] = assay: Anticonvulsant activity against Bicucullin (3.75 mg/kg) induced clonic seizure at dose 400 mg/kg subcutaneously at pretreatment time of 15 min.; format: functional; conditions: route subcutaneous; summary of the method: as §3

SMILES | No. protected/tested (Mus musculus [1]) | No. protected/tested (Mus musculus [2]) | No. toxicity/tested (Mus musculus [3]) | No. protected/tested (Mus musculus [4]) | No. protected/tested (Mus musculus [5]) | No. protected/tested (Mus musculus [6]) | No. protected/tested (Mus musculus [7]) | No. protected/tested (Mus musculus [8]) | No. toxicity/tested (Mus musculus [9]) | No. toxicity/tested (Mus musculus [10]) | No. protected/tested (Mus musculus [11]) | No. toxicity/tested (Mus musculus [12]) | No. protected/tested (Mus musculus [14]) | other results
O=C(O)C1(C(=O)O)CCC2(CCCCC2)C1 | 0 | 0 | 2 | 0 | 1 | 0 | 0 | 0 | 0 | 0 | 0 | 0 |  | 
O=C(O)CC1CCC2(CCCCCC2)C1 (stereo unspecified) | 1 | 0 | 0 |  | 1 | 1 | 0 |  | 4 | 0 | 1 | 3 | 1 | No. protected/tested (Mus musculus [13]): 0
O=C(O)C1(C(=O)O)CCC2(CCCCCC2)C1 | 1 | 0 | 2 | 0 | 1 | 0 | 0 |  | 3 | 0 | 0 | 0 |  | Average onset (Mus musculus [15]): 9 min; TD50 [16]: 275 mg/kg; No. protected/tested (Mus musculus [13]): 0; Average onset (Mus musculus [17]): 12 min; Average onset (Mus musculus [18]): 13 min; ED50 (Mus musculus [19]): 194 mg/kg; selectivity ratio [20]: 1.4
O=C(O)C1CCC2(CCCCC2)C1 (stereo unspecified) | 1 | 0 | 0 |  | 1 | 0 | 0 | 0 | 4 | 0 | 0 | 3 | 1 | Average onset (Mus musculus [21]): 11 min; Average onset (Mus musculus [22]): 8 min; Average onset (Mus musculus [23]): 12 min
O=C([O-])C1CCC2(CCCCCC2)C1.[Na+] (stereo unspecified) | 0 | 0 | 2 | 0 | 1 | 0 | 0 | 0 | 4 | 0 | 0 | 0 |  | 
O=C(O)C1CCC2(CCCCCC2)C1 (stereo unspecified) | 1 | 0 | 1 |  | 1 | 0 | 0 | 0 | 4 | 0 | 1 | 1 | 1 | TD50 [16]: 193 mg/kg; ED50 (Mus musculus [24]): 167 mg/kg; TD50 [25]: 193 mg/kg; Average onset (Mus musculus [26]): 10 min; Average onset (Mus musculus [27]): 13 min; Average onset (Mus musculus [28]): 21 min; Average onset (Mus musculus [29]): 14 min; ED50 (Mus musculus [19]): 83 mg/kg; selectivity ratio [20]: 2.3; Average onset (Mus musculus [30]): 7 min; Average onset (Mus musculus [31]): 10 min; Average onset (Mus musculus [32]): 8 min
CCCC(CCC)C(=O)O [VALPROIC ACID] |  |  |  |  |  |  |  |  |  |  |  |  |  | ED50 (Mus musculus [24]): 387 mg/kg; Average onset (Mus musculus [33]): 11 min; Average onset (Mus musculus [34]): 16 min; ED50 (Mus musculus [35]): 149 mg/kg; Average onset (Mus musculus [36]): 9 min; Average onset (Mus musculus [37]): 17 min; Average onset (Mus musculus [38]): 18 min; Average onset (Mus musculus [39]): 15 min
